This is a sample that favours compounds with a hit; in the whole collection about 3% have one here.
Apaf1 inhib: human Apaf-1 inhibition; O14727; reconstituted apoptosome caspase-3 activity, DEVD-Rh110 fluorescence; inhibition, % at 20 µM; 330,000 compounds, 0.71% hits; active = inhibition of at least 40% at 20 µM;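 also: plate controls were DMSO wells for no effect and DEVD-CHO caspase inhibitor wells for full effect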
Target sequence (O14727 whole entry, looked up): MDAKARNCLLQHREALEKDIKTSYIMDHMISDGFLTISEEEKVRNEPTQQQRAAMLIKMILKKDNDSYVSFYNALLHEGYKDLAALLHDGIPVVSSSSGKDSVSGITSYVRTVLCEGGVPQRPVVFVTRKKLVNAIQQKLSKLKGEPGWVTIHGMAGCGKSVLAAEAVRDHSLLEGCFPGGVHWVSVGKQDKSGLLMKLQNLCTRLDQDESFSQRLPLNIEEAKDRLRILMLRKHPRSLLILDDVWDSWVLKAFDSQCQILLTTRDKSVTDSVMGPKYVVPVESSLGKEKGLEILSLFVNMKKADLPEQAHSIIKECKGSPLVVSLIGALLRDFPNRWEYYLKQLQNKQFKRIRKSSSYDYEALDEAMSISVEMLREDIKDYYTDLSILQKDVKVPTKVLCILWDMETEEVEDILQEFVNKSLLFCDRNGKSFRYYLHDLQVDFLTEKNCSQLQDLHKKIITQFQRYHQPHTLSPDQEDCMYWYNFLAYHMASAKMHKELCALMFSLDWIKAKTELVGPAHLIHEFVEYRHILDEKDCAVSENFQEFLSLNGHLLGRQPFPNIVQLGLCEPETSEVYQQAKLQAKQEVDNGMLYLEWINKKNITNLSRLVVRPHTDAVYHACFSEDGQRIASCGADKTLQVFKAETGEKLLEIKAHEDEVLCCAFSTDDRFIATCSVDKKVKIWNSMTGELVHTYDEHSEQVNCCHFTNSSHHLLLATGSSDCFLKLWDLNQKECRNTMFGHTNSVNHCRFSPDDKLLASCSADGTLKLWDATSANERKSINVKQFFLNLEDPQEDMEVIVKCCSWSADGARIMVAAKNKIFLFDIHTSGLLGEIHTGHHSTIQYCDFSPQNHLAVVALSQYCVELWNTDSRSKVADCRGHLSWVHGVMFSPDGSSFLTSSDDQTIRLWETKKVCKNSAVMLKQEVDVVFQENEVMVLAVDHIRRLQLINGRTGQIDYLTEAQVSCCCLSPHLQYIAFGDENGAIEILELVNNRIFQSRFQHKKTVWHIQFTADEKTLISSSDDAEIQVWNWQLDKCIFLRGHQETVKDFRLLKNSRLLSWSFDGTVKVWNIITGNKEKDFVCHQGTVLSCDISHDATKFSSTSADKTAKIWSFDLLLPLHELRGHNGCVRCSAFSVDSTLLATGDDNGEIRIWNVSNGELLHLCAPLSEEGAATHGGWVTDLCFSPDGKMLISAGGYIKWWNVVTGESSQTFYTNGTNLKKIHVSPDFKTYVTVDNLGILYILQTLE
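Medium: Hepes buffer, pH 7.5 / System: biochemical Apaf-1 apoptosome reconstitution / Measured by: Rh110 fluorescence, excitation 480 nm, emission 540 nm / Times: compound with Apaf-1, dATP, procaspase-3 30 min, then 50 min reaction, room temperature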
SENP8 block-1: blocks the human protease SENP8; Q96LD8; purified SENP8, Z-RLRGG-aminoluciferin cleavage, luminescence; inhibition, % at 10 µM; 330,000 compounds, 1.2% hits; AID 2540; in the data active = inhibition above about 50%
SENP8 block-2: inhibitors of human SENP8 protease. recombinant SENP8, Nedd8 substrate fluorescence. inhibition, % at 20 µM. 360,000 compounds, 0.64% hits. AID 602440; in the data active = inhibition mostly above about 40%, no sharp cut-off; inactive = mostly below about 27%
UBC13 polyUb: human UBC13 polyubiquitination inhibition; UBC13 polyubiquitin chain formation, TR-FRET; inhibition, % at 20 µM; 330,000 compounds, 0.47% hits; in the data active = inhibition above about 45%, passing the limit was not always enough
SENP6 inh: SENP6 protease inhibition | Q9GZR1 | 330,000 compounds, 1.8% hits | AID 2599 | inhibition, % at 10 µM | Recombinant SENP6 catalytic domain, aminoluciferin luminescence;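 active = inhibition above about 50% at the single tested dose, limit read from the data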;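 also: plate controls were DMSO wells with enzyme for no effect and DMSO wells lacking enzyme for full effect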
SENP7 block: blocks the human protease SENP7. inhibition, % at 5 µM. recombinant SENP7, Z-RLRGG-aminoluciferin luminescence, 40 min. 330,000 compounds, 1.5% hits;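 active = inhibition above about 50% at the single test dose, limit read from the data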;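 also: plate controls were DMSO with enzyme for no effect and no enzyme buffer wells for full effect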
Apaf-1 inh conf2: confirmation of Apaf-1 inhibitors; shares compounds with Apaf1 inhib; 1,800 compounds, 25% hits; inhibition, % at 20 µM; AID 504614; reconstituted apoptosome, caspase-3 DEVD-Rh110 fluorescence;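 active = mean inhibition of at least 40% at 20 µM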;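 also: plate controls were DMSO wells for no effect and DEVD-CHO caspase inhibitor control wells for full effect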
Rh110 interf inh: Rh110 signal interference in Apaf-1 inhibitor counter-screen | activation (fluorescence interference), % at 20 µM | Rh110 fluorescence interference, quenched caspase reaction | shares compounds with Apaf1 inhib | AID 504615 | 1,800 tested, under 10 active;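 active = signal rise of 40% or more at 20 µM, treated as a fluorescence artifact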
Fluor interf inh: shows fluorescence interference in the Apaf-1 inhibitor assay format. shares compounds with Apaf1 inhib. fluorescence interference counterscreen, Apaf-1 assay format. IC50, µM. 460 tested, under 10 active; call rule not given here
An asterisk follows results filed as active.

`O=C(O)c1ccccc1C=NNc1ccccn1` gave SENP8 block-2 -4.
Screening COC(=O)c1ccc(-c2ncc(-c3cccc4ccccc34)o2)cc1 returned Apaf1 inhib 42*, SENP8 block-1 -15, SENP8 block-2 inactive, UBC13 polyUb 31, SENP6 inh -21, SENP7 block -14, Apaf-1 inh conf2 9 and Rh110 interf inh 7.
`CCOC(=O)CNC(=O)c1sc(NC(=O)c2ccccc2)nc1C` gave Apaf1 inhib -1, SENP8 block-1 -10, SENP8 block-2 0, UBC13 polyUb -7, SENP6 inh -32 and SENP7 block -1.
COc1cc(/C=N/NC(=O)CCc2ccccc2)ccc1O was read as Apaf1 inhib -2, SENP8 block-1 -5, SENP8 block-2 -11, UBC13 polyUb 6, SENP6 inh 4 and SENP7 block -2.
COc1ccc(-c2cc(C(=O)Nc3cccc(C(C)=O)c3)no2)cc1 was read as Apaf1 inhib 3, SENP8 block-1 -3, SENP8 block-2 14, UBC13 polyUb 2, SENP6 inh 0 and SENP7 block -7.
Screening Nc1cc2nsnc2cc1Br returned Apaf1 inhib 98*, SENP8 block-1 97*, SENP8 block-2 93*, UBC13 polyUb -84, SENP6 inh 96*, SENP7 block 95*, Apaf-1 inh conf2 99*, Rh110 interf inh 6 and Fluor interf inh >100.
Screening CCc1ccc2nc(NC(=O)CSCc3c(C)noc3C)sc2c1 returned Apaf1 inhib 46*, SENP8 block-1 -11, SENP8 block-2 31, UBC13 polyUb -6, SENP6 inh -28, SENP7 block -9, Apaf-1 inh conf2 29 and Rh110 interf inh 5.
COCCSc1ccccc1C(=O)Nc1ccc(Br)cc1 was read as Apaf1 inhib 8, SENP8 block-1 -9, SENP8 block-2 5, UBC13 polyUb 3, SENP6 inh -7 and SENP7 block 4.
For Cc1[nH]n(-c2ccccc2)c(=S)c1C=NCCCN=Cc1c(C)[nH]n(-c2ccccc2)c1=S the results were Apaf1 inhib 63*, SENP8 block-1 2, SENP8 block-2 31, UBC13 polyUb -14, SENP6 inh 20, SENP7 block 18, Apaf-1 inh conf2 -8 and Rh110 interf inh 1.
CCCCNc1c(-c2ccc(SC3CCCCC3)cc2)nc2cnccn12 was read as Apaf1 inhib 42*, SENP8 block-1 1, SENP8 block-2 inactive, UBC13 polyUb inconclusive, SENP6 inh 2, SENP7 block -13, Apaf-1 inh conf2 33 and Rh110 interf inh 26.
C[C@H](CO)N1C[C@H](C)[C@@H](CN(C)Cc2ccc(Cl)c(Cl)c2)Oc2c(NC(=O)Cc3ccccc3)cccc2C1=O was read as Apaf1 inhib 44*, SENP8 block-1 -5, SENP8 block-2 9, UBC13 polyUb -1, SENP6 inh -3, SENP7 block -7, Apaf-1 inh conf2 24 and Rh110 interf inh 2.
Screening CCN(CC)S(=O)(=O)c1cccc(NC(=O)C(=O)c2c(-c3ccccc3)cc3ccccn23)c1 returned Apaf1 inhib 9, SENP8 block-1 5, SENP8 block-2 34, UBC13 polyUb -7, SENP6 inh -11 and SENP7 block 0.
`Cc1cccc(-c2nc3sc(C)cc3c(=O)o2)c1` gave Apaf1 inhib 23, SENP8 block-1 -1, SENP8 block-2 -71, UBC13 polyUb -10, SENP6 inh 5 and SENP7 block -5.
For NC(=O)c1c(NC(=O)c2ccc(F)cc2Cl)sc2c1CCC2 the results were Apaf1 inhib 9, SENP8 block-1 5, SENP8 block-2 -12, UBC13 polyUb 13, SENP6 inh 23 and SENP7 block -9.
For CCc1ccc(S(=O)(=O)/N=C2\C=C(Nc3ccc(C(=O)O)cc3)C(=O)c3ccccc32)cc1 the results were Apaf1 inhib 96*, SENP8 block-1 94*, SENP8 block-2 44*, UBC13 polyUb -165, SENP6 inh 92*, SENP7 block 63*, Apaf-1 inh conf2 89*, Rh110 interf inh 0 and Fluor interf inh >100.
For COc1ccc(C(=O)C2CCCN(C(=O)C3=CCCC3)C2)cc1OC (centres undefined) the results were Apaf1 inhib 0, SENP8 block-1 -7, SENP8 block-2 3, UBC13 polyUb -8, SENP6 inh -16 and SENP7 block 1.
COc1nc(-c2ccc(C)cc2)ccc1-c1noc(-c2ccco2)n1 was read as Apaf1 inhib 11, SENP8 block-1 -7, SENP8 block-2 -286, UBC13 polyUb 12, SENP6 inh -10 and SENP7 block 0.
C(=N\c1c(-c2ccccc2)nc2n1CCS2)/c1ccccc1 was read as Apaf1 inhib 41*, SENP8 block-1 -7, SENP8 block-2 -44, UBC13 polyUb -4, SENP6 inh -22, SENP7 block -5, Apaf-1 inh conf2 32 and Rh110 interf inh 6.
For Cc1ccc(-c2csc(NC(=O)c3ccccc3Cl)c2C(=O)O)cc1 the results were Apaf1 inhib 11, SENP8 block-1 29, SENP8 block-2 -8, UBC13 polyUb -1, SENP6 inh 46 and SENP7 block 4.
Screening COc1cc(NC(=O)c2cc3ccccc3o2)c(OC)cc1Cl returned Apaf1 inhib -2, SENP8 block-1 -9, SENP8 block-2 -90, UBC13 polyUb 17, SENP6 inh -3 and SENP7 block -2.
For Oc1c(Br)cc(C=Nc2ccc3nc(-c4ccccc4)[nH]c3c2)c(O)c1Br the results were Apaf1 inhib 65*, SENP8 block-1 29, UBC13 polyUb -18, SENP6 inh -24, SENP7 block 9, Apaf-1 inh conf2 38 and Rh110 interf inh 1.
`COc1ccc(C(CNC(=O)c2cccn2C)N2CCOCC2)cc1` (centres undefined) gave Apaf1 inhib 47*, SENP8 block-1 -1, SENP8 block-2 -3, UBC13 polyUb -39, SENP6 inh -1, SENP7 block 8, Apaf-1 inh conf2 36 and Rh110 interf inh -3.
`C[C@@H]1CN([C@@H](C)CO)C(=O)c2cc(NC(=O)Nc3ccc(F)cc3)ccc2O[C@@H]1CN(C)Cc1ccc(Oc2ccccc2)cc1` gave Apaf1 inhib 42*, SENP8 block-1 7, SENP8 block-2 -51, UBC13 polyUb 21, SENP6 inh 0, SENP7 block -3, Apaf-1 inh conf2 11 and Rh110 interf inh 10.
